{"source": "ChEMBL document CHEMBL1255470", "about": "“Effect of ceftaroline on normal human intestinal microflora” (Antimicrob Agents Chemother, 2010)", "key": {"Escherichia coli [1]": {"test_system": "Escherichia coli", "assay": "Antibacterial activity against Escherichia coli in healthy human intestine assessed as decrease in bacterial count at […], iv administered every 12 hrs for 7 days measured on day 14", "assay_type": "functional, organism-based", "outline": "(§1)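 Twelve healthy adults (6 male, 6 female, 20–41 y) received 600 mg by i.v. infusion over 60 min q12h, 13 doses over 7 days. Feces were collected on days −1, 2, 5, 7, 9, 14 and 21 (first specimen of the day) and frozen at −70°C. Samples were suspended in prereduced peptone yeast extract and 10-fold diluted onto nonselective and selective agars. Aerobic plates were incubated 24 h and anaerobic jars 48 h, both at 37°C. Counts were expressed as log CFU/g, with a detection limit of 10^2, and compared by Wilcoxon signed-rank test.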"}, "Candida albicans": {"test_system": "Candida albicans", "assay": "Antifungal activity against Candida albicans in healthy human intestine at […], iv administered every 12 hrs for 7 days measured on day 21", "assay_type": "functional, organism-based", "outline": "as §1"}, "Enterococcus faecalis": {"test_system": "Enterococcus faecalis", "assay": "Antibacterial activity against Enterococcus faecalis ATCC 29212 at =< 4 mg/L after 48 hrs by CLSI method", "assay_type": "functional, organism-based"}, "Enterococcus": {"test_system": "Enterococcus", "assay": "Antibacterial activity against Enterococcus in healthy human intestine at […], iv administered every 12 hrs for 7 days measured on day 21", "assay_type": "functional, organism-based", "outline": "as §1"}, "Enterobacteriaceae": {"test_system": "Enterobacteriaceae", "assay": "Antibacterial activity against Enterobacteriaceae in healthy human intestine assessed as decrease in bacterial count at […], iv administered every 12 hrs for 7 days measured on day 14", "assay_type": "functional, organism-based", "outline": "as §1"}, "Bacteroides fragilis [2]": {"test_system": "Bacteroides fragilis", "assay": "Antibacterial activity against Bacteroides fragilis ATCC 25285 after 48 hrs by CLSI method", "assay_type": "functional", "conditions": "NCTC 9343, 48 h", "outline": "(§2)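 Agar dilution MIC per CLSI anaerobe guidance, with 10^5 CFU per spot inoculum and 48 h incubation. The reference strain was run alongside new colonizing fecal isolates. MIC was taken as the lowest drug concentration giving complete growth inhibition. A provisional resistance breakpoint of 4 mg/liter was applied.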"}, "Propionibacterium": {"test_system": "Propionibacterium", "assay": "Antibacterial activity against Propionibacterium by broth microdilution method", "assay_type": "functional"}, "Prevotella": {"test_system": "Prevotella", "assay": "Antibacterial activity against Prevotella by broth microdilution method", "assay_type": "functional"}, "Bacteroides fragilis [3]": {"test_system": "Bacteroides fragilis", "assay": "Antibacterial activity against Bacteroides fragilis by broth microdilution method", "assay_type": "functional"}, "Homo sapiens [4]": {"test_system": "Homo sapiens", "assay": "Toxicity against healthy human assessed as occurrence of urinary infection at […], iv administered every 12 hrs for 7 days measured on day 9", "assay_type": "organism-based, Urine", "parameters": "route intravenous", "conditions": "in vivo"}, "Clostridium perfringens": {"test_system": "Clostridium perfringens", "assay": "Antibacterial activity against Clostridium perfringens by broth microdilution method", "assay_type": "functional"}, "Staphylococcus aureus": {"test_system": "Staphylococcus aureus", "assay": "Antibacterial activity against Staphylococcus aureus ATCC 29213 at =< 4 mg/L after 48 hrs by CLSI method", "assay_type": "functional, organism-based"}, "Peptostreptococcus sp.": {"test_system": "Peptostreptococcus sp.", "assay": "Antibacterial activity against Peptostreptococcus sp. by broth microdilution method", "assay_type": "functional"}, "Clostridioides difficile [5]": {"test_system": "Clostridioides difficile", "assay": "Antibacterial activity against Clostridium difficile by broth microdilution method", "assay_type": "functional"}, "Escherichia coli [6]": {"test_system": "Escherichia coli", "assay": "Antibacterial activity against Escherichia coli in healthy human intestine assessed as log reduction in bacterial count per gram of feces at […], iv administered every 12 hrs for 7 days measured on day 9", "assay_type": "functional", "outline": "as §1"}, "Homo sapiens [7]": {"test_system": "Homo sapiens", "assay": "Toxicity against healthy human assessed as effect on ECG parameters at […], iv administered every 12 hrs for 7 days measured on day 9", "assay_type": "organism-based", "parameters": "route intravenous", "conditions": "in vivo"}, "Bacteroides sp.": {"test_system": "Bacteroides sp.", "assay": "Antibacterial activity against Bacteroides sp. in healthy human intestine assessed as decrease in bacterial count at […], iv administered every 12 hrs for 7 days measured on day 21", "assay_type": "functional, organism-based", "outline": "as §1"}, "Bifidobacterium": {"test_system": "Bifidobacterium", "assay": "Antibacterial activity against Bifidobacterium in healthy human intestine assessed as log reduction in bacterial count per gram of feces at […], iv administered every 12 hrs for 7 days measured on day 7", "assay_type": "functional", "outline": "as §1"}, "Clostridioides difficile [8]": {"test_system": "Clostridioides difficile", "assay": "Antibacterial activity against Clostridium difficile ATCC 700057 after 48 hrs by CLSI method", "assay_type": "functional", "conditions": "ATCC 700057, 48 h", "outline": "as §2"}, "Clostridium septicum": {"test_system": "Clostridium septicum", "assay": "Antibacterial activity against Clostridium septicum by broth microdilution method", "assay_type": "functional"}, "Escherichia coli [9]": {"test_system": "Escherichia coli", "assay": "Antibacterial activity against Escherichia coli ATCC 25922 at =< 4 mg/L after 48 hrs by CLSI method", "assay_type": "functional, organism-based"}, "Homo sapiens [10]": {"test_system": "Homo sapiens", "assay": "Toxicity against healthy human assessed as effect on hematological parameters at […], iv administered every 12 hrs for 7 days measured on day 9", "assay_type": "organism-based", "parameters": "route intravenous", "conditions": "in vivo"}, "Lactobacillus": {"test_system": "Lactobacillus", "assay": "Antibacterial activity against Lactobacillus in healthy human intestine assessed as log reduction in bacterial count per gram of feces at […], iv administered every 12 hrs for 7 days measured on day 7", "assay_type": "functional", "outline": "as §1"}, "Clostridium": {"test_system": "Clostridium", "assay": "Antibacterial activity against Clostridium in healthy human intestine assessed as decrease in bacterial count at […], iv administered every 12 hrs for 7 days measured on day 7", "assay_type": "functional, organism-based", "outline": "as §1"}, "Escherichia coli [11]": {"test_system": "Escherichia coli", "assay": "Antibacterial activity against Escherichia coli in healthy human intestine assessed as log reduction in bacterial count per gram of feces at […], iv administered every 12 hrs for 7 days measured on day 7", "assay_type": "functional", "outline": "as §1"}}, "note": "Activity calls are given as the source filed them. The calls are words filed in the database; no cut-off is given here.", "data": [{"smiles": "CCO/N=C(\\C(=O)N[C@@H]1C(=O)N2C(C(=O)[O-])=C(Sc3nc(-c4cc[n+](C)cc4)cs3)CS[C@H]12)c1nsc(NP(=O)(O)O)n1", "note": "[CEFTAROLINE FOSAMIL]", "values": [{"measurement": "inhibition", "setting": "Escherichia coli [1]", "value": "Active"}, {"measurement": "Activity", "setting": "Candida albicans", "value": "inactive"}, {"measurement": "Activity", "setting": "Enterococcus faecalis", "value": "Active"}, {"measurement": "Activity", "setting": "Enterococcus", "value": "inactive"}, {"measurement": "inhibition", "setting": "Enterobacteriaceae", "value": "inactive"}, {"measurement": "MIC", "setting": "Bacteroides fragilis [2]", "value": "≥ 64", "unit": "µg/mL"}, {"measurement": "MIC90", "setting": "Propionibacterium", "value": 4, "unit": "µg/mL"}, {"measurement": "MIC90", "setting": "Prevotella", "value": "> 32", "unit": "µg/mL"}, {"measurement": "MIC90", "setting": "Bacteroides fragilis [3]", "value": "> 32", "unit": "µg/mL"}, {"measurement": "Activity", "setting": "Homo sapiens [4]", "value": "Non-toxic"}, {"measurement": "MIC90", "setting": "Clostridium perfringens", "value": 4, "unit": "µg/mL"}, {"measurement": "Activity", "setting": "Staphylococcus aureus", "value": "Active"}, {"measurement": "MIC90", "setting": "Peptostreptococcus sp.", "value": 4, "unit": "µg/mL"}, {"measurement": "MIC90", "setting": "Clostridioides difficile [5]", "value": 4, "unit": "µg/mL"}, {"measurement": "log10cfu", "setting": "Escherichia coli [6]", "value": 1.5}, {"measurement": "Activity", "setting": "Homo sapiens [7]", "value": "Non-toxic"}, {"measurement": "inhibition", "setting": "Bacteroides sp.", "value": "inactive"}, {"measurement": "log10cfu", "setting": "Bifidobacterium", "value": 2.1}, {"measurement": "MIC", "setting": "Clostridioides difficile [8]", "value": 4, "unit": "µg/mL"}, {"measurement": "MIC90", "setting": "Clostridium septicum", "value": 4, "unit": "µg/mL"}, {"measurement": "Activity", "setting": "Escherichia coli [9]", "value": "Active"}, {"measurement": "Activity", "setting": "Homo sapiens [10]", "value": "Non-toxic"}, {"measurement": "log10cfu", "setting": "Lactobacillus", "value": 1.7}, {"measurement": "inhibition", "setting": "Clostridium", "value": "inactive"}, {"measurement": "log10cfu", "setting": "Escherichia coli [11]", "value": 2}]}]}
